ChEMBL document CHEMBL1145471, “Small molecule regulators of autophagy identified by an image-based high-throughput screen” (Proc Natl Acad Sci U S A, 2007)
One block for each compound: values may come before it. Calls of active or inactive are those of the source. The rule behind the calls is not given here.

What was measured:
H4 [1] = assay: Increase in long-lived protein degradation in human H4 cells after 24 hrs relative to control; format: functional; set-up: concentration or dose not given beside the values
H4 [2] = assay: Increase in FYVE-RFP+ vesicle intensity per cell in human H4 cells after 4 hrs relative to control; format: functional; set-up: concentration or dose not given beside the values
Summary of the method: (§1)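 H4 cells stably expressing FYVE-RFP (H4-FYVE), grown in DMEM with 10% FBS, penicillin/streptomycin and 2 mM L-glutamine at 37°C, 5% CO2, seeded in 96-well plates and exposed to compound. Fixed in 4% paraformaldehyde, nuclei stained with 3 μg/ml DAPI, FYVE-RFP+ vesicles quantified by high-throughput fluorescence microscopy against DMSO control. Triplicate wells, mean ± SD.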

H4 [3] = assay: Increase in light chain 3-GFP+ autophagosome vesicle intensity per cell in human H4 cells at 4.8 uM after 24 hrs by high throughput fluorescence microscopy relative to control; format: functional
Summary of the method: (§2)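 H4 cells stably expressing LC3-GFP were grown in DMEM with 10% FBS and 2 mM L-glutamine at 37°C, 5% CO2. They were exposed to each compound for 24 h, with DMSO as negative and rapamycin as positive control. Cells were then fixed in 4% paraformaldehyde and stained with 3 μg/ml DAPI. High-throughput fluorescence imaging scored LC3-GFP spot number, size and intensity, expressed relative to DMSO. Mean ± SD of triplicates; experiments repeated three times.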

H4 [4] = assay: Induction of light chain 3-GFP level in human H4 cells at 4.8 uM after 24 hrs by high throughput fluorescence microscopy relative to control; format: functional
Summary of the method: (§3)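 H4 cells stably expressing LC3-GFP, grown in DMEM with 10% FBS, penicillin/streptomycin and 2 mM L-glutamine at 37°C, 5% CO2. Cells were seeded in 96-well plates and exposed to library compounds at 3–12 μM for 24 h, then fixed in 4% paraformaldehyde and stained with 3 μg/ml DAPI. LC3-GFP spot number, size and intensity were measured by high-throughput fluorescence microscopy and expressed relative to DMSO. Triplicates, mean ± SD.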

[5] = biological target: Serine/threonine-protein kinase mTOR (Homo sapiens, UniProt P42345); assay: Effect on mTOR phosphorylation in human H4 cells at 4.8 uM after 4 hrs; format: cell-based
Summary of the method: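 H4 cells exposed to compound for 4 h. Lysates analysed by Western blot with anti-phospho and anti-total mTOR antibodies, with actin as loading control. Rapamycin served as reference.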

H4 [6] = assay: Increase in FYVE-RFP+ vesicle intensity per cell in human H4 cells after 2 hrs relative to control; format: functional; set-up: concentration or dose not given beside the values; summary of the method: as §1
H4 [7] = assay: Increase in long-lived protein degradation in human H4 cells after 2 hrs relative to control; format: functional; set-up: concentration or dose not given beside the values
H4 [8] = assay: Increase in ratio of light chain 3 subunit 2 to light chain 3 subunit 1 in human H4 cells at 4.8 uM after 4 hrs by Western blot; format: functional, cell-based
Summary of the method: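 H4 cells were treated with each compound for 4 h, then lysed. Lysates were immunoblotted with anti-LC3 antibody, with actin as loading control. LC3II and LC3I bands were compared as an LC3II/LC3I ratio.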

H4 [9] = assay: Increase in FYVE-RFP+ vesicle intensity per cell in human H4 cells after 8 hrs relative to control; format: functional; set-up: concentration or dose not given beside the values; summary of the method: as §1
H4 [10] = assay: Increase in light chain 3-GFP+ autophagosome vesicle area per cell in human H4 cells at 4.8 uM after 24 hrs by high throughput fluorescence microscopy relative to control; format: functional
Summary of the method: (§4)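 H4 cells stably expressing LC3-GFP, seeded in 96-well plates and exposed to compound for 24 h; screening concentrations were 3–12 μM, with rapamycin 0.22 μM and bafilomycin A1 0.40 μM. Cells fixed in 4% paraformaldehyde and stained with 3 μg/ml DAPI. Number, size and intensity of LC3-GFP spots measured by high-throughput fluorescence microscopy and expressed as percent of DMSO-treated wells. Rapamycin was the positive control. Triplicate wells, mean ± SD; experiments repeated three times.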

H4 [11] = assay: Increase in light chain 3-GFP+ autophagosome vesicle number per cell in human H4 cells at 4.8 uM after 24 hrs by high throughput fluorescence microscopy relative to control; format: functional; summary of the method: as §2
H4 [12] = assay: Increase in long-lived protein degradation in human H4 cells after 4 hrs relative to control; format: functional; set-up: concentration or dose not given beside the values
H4 [13] = assay: Increase in long-lived protein degradation in human H4 cells after 1 hr relative to control; format: functional; set-up: concentration or dose not given beside the values
H4 [14] = assay: Effect on FYVE-RFP+ vesicle intensity per cell in human H4 cells after 8 hrs relative to control; format: functional; set-up: concentration or dose not given beside the values; summary of the method: as §1
H4 [15] = assay: Increase in light chain 3-GFP+ autophagosome vesicle intensity per cell in human H4 cells at 4.4 uM after 24 hrs by high throughput fluorescence microscopy relative to control; format: functional; summary of the method: as §2
H4 [16] = assay: Increase in light chain 3-GFP+ autophagosome vesicle area per cell in human H4 cells at 4.4 uM after 24 hrs by high throughput fluorescence microscopy relative to control; format: functional; summary of the method: as §4
H4 [17] = assay: Induction of light chain 3-GFP level in human H4 cells at 4.4 uM after 24 hrs by high throughput fluorescence microscopy relative to control; format: functional; summary of the method: as §3
H4 [18] = assay: Increase in light chain 3-GFP+ autophagosome vesicle number per cell in human H4 cells at 4.4 uM after 24 hrs by high throughput fluorescence microscopy relative to control; format: functional; summary of the method: as §2
H4 [19] = assay: Induction of autophagy in human H4 cells; format: functional, cell-based
H4 [20] = assay: Effect on FYVE-RFP+ vesicle intensity per cell in human H4 cells after 4 hrs relative to control; format: functional; set-up: concentration or dose not given beside the values; summary of the method: as §1
H4 [21] = assay: Effect on FYVE-RFP+ vesicle intensity per cell in human H4 cells after 2 hrs relative to control; format: functional; set-up: concentration or dose not given beside the values; summary of the method: as §1
H4 [22] = assay: Increase in light chain 3-GFP+ autophagosome vesicle intensity per cell in human H4 cells at 5.9 uM after 24 hrs by high throughput fluorescence microscopy relative to control; format: functional; summary of the method: as §2
H4 [23] = assay: Induction of light chain 3-GFP level in human H4 cells at 5.9 uM after 24 hrs by high throughput fluorescence microscopy relative to control; format: functional; summary of the method: as §3
H4 [24] = assay: Increase in light chain 3-GFP+ autophagosome vesicle number per cell in human H4 cells at 5.9 uM after 24 hrs by high throughput fluorescence microscopy relative to control; format: functional; summary of the method: as §2
H4 [25] = assay: Increase in light chain 3-GFP+ autophagosome vesicle area per cell in human H4 cells at 5.9 uM after 24 hrs by high throughput fluorescence microscopy relative to control; format: functional; summary of the method: as §4
H4 [26] = assay: Increase in light chain 3-GFP+ autophagosome vesicle area per cell in human H4 cells at 3.6 uM after 24 hrs by high throughput fluorescence microscopy relative to control; format: functional; summary of the method: as §4
H4 [27] = assay: Induction of light chain 3-GFP level in human H4 cells at 3.6 uM after 24 hrs by high throughput fluorescence microscopy relative to control; format: functional; summary of the method: as §3
H4 [28] = assay: Decrease in FYVE-RFP+ vesicle intensity per cell in human H4 cells after 2 hrs relative to control; format: functional; set-up: concentration or dose not given beside the values; summary of the method: as §1
H4 [29] = assay: Decrease in FYVE-RFP+ vesicle intensity per cell in human H4 cells after 8 hrs relative to control; format: functional; set-up: concentration or dose not given beside the values; summary of the method: as §1
H4 [30] = assay: Increase in light chain 3-GFP+ autophagosome vesicle number per cell in human H4 cells at 3.6 uM after 24 hrs by high throughput fluorescence microscopy relative to control; format: functional; summary of the method: as §2
H4 [31] = assay: Increase in light chain 3-GFP+ autophagosome vesicle intensity per cell in human H4 cells at 3.6 uM after 24 hrs by high throughput fluorescence microscopy relative to control; format: functional; summary of the method: as §4
H4 [32] = assay: Decrease in FYVE-RFP+ vesicle intensity per cell in human H4 cells after 4 hrs relative to control; format: functional; set-up: concentration or dose not given beside the values; summary of the method: as §1

Activity [5]: inactive
SMILES: COC(=O)C1=C(C)NC(C)=C(C(=O)OCCN(C)Cc2ccccc2)C1c1cccc([N+](=O)[O-])c1 (configuration not stated) [NICARDIPINE]
Activity (H4 [1]): 121.03%
Activity (H4 [2]): 112.51%
Activity (H4 [3]): 229.64%
Activity (H4 [4]): 131.58%
Activity (H4 [6]): 132.05%
Activity (H4 [7]): 126.59%
Activity (H4 [8]): Active
Activity (H4 [9]): 104.77%
Activity (H4 [10]): 197.46%
Activity (H4 [11]): 169.02%
Activity (H4 [12]): 122.6%
Activity (H4 [13]): 84.62%

SMILES: CC/C(=C(\c1ccccc1)c1ccc(OCCN(C)C)cc1)c1ccccc1 [TAMOXIFEN]
Activity (H4 [14]): 85.37%
Activity (H4 [1]): 114.97%
Activity (H4 [15]): 585.87%
Activity (H4 [16]): 376.53%
Activity (H4 [17]): 91.2%
Activity (H4 [18]): 291.52%
Activity (H4 [7]): 101.24%
Activity (H4 [19]): inactive
Activity (H4 [20]): 71.55%
Activity (H4 [21]): 77.66%
Activity (H4 [12]): 105.85%
Activity (H4 [13]): 70.67%

SMILES: CN(C)C[C@H](O)Cn1c2ccc(Br)cc2c2cc(Br)ccc21 [WISKOSTATIN]
Activity (H4 [22]): 2401.38%
Activity (H4 [1]): 97.71%
Activity (H4 [2]): 240.08%
Activity (H4 [6]): 267.9%
Activity (H4 [7]): 90.21%
Activity (H4 [9]): 131.93%
Activity (H4 [23]): 96.96%
Activity (H4 [12]): 92.99%
Activity (H4 [13]): 68.51%
Activity (H4 [24]): 789.24%
Activity (H4 [25]): 1226.54%

SMILES: CC[C@@]1([C@@H]2O[C@@H]([C@H]3O[C@@](O)(CO)[C@H](C)C[C@@H]3C)C[C@@H]2C)CC[C@H]([C@]2(C)CC[C@]3(C[C@H](O)[C@@H](C)[C@@H]([C@@H](C)[C@@H](OC)[C@H](C)C(=O)O)O3)O2)O1 [MONENSIN]
Activity (H4 [26]): 418.31%
Activity (H4 [1]): 107.54%
Activity (H4 [27]): 92.38%
Activity (H4 [28]): 81.22%
Activity (H4 [29]): 59.14%
Activity (H4 [30]): 312.92%
Activity (H4 [31]): 639.29%
Activity (H4 [32]): 66.44%
Activity (H4 [7]): 123.64%
Activity (H4 [12]): 109.16%
Activity (H4 [13]): 107.28%
